Values after ≈ are worked out from the molar mass of the structure shown. Where only a bound is given, the exact number is not on record here.

Holding throughout (format): functional
One assay has as its system Staphylococcus aureus. Put plainly: Antimicrobial activity against Staphylococcus aureus ATCC 9144 after 24 hrs using thiazoyl blue by agar overlay bioautography method. In short, it runs like this: (§1)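 Agar-overlay TLC bioautography. Stock samples (10 mg/mL) were serially diluted to 5.0, 1.0, 0.05 and 0.001 mg/mL, spotted on silica gel TLC plates and dried. Plates were overlaid with Sabouraud dextrose agar seeded with 24-h cultures and run in duplicate. Incubation was 24 h at 37 °C for S. aureus and E. coli, and 25 °C for B. subtilis, P. aeruginosa and C. albicans. Plates were then sprayed with MTT and incubated a further 4 h. MIQ was the lowest loading giving a white inhibition zone.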

For a further assay, the system named is Bacillus subtilis. Put plainly: Antimicrobial activity against Bacillus subtilis ATCC 6633 after 24 hrs using thiazoyl blue by agar overlay bioautography method. A digest of the protocol:
as §1

A further assay deals with Pseudomonas aeruginosa. Put plainly: Antimicrobial activity against Pseudomonas aeruginosa NCTC 10332 after 24 hrs using thiazoyl blue by agar overlay bioautography method. In short, it runs like this: as §1
For the next assay, the system named is Candida albicans. Put plainly: Antimicrobial activity against Candida albicans ATCC 10231 after 24 hrs using thiazoyl blue by agar overlay bioautography method. A digest of the protocol: as §1
The test system of another assay is Escherichia coli. Put plainly: Antimicrobial activity against Escherichia coli ATCC 11229 after 24 hrs using thiazoyl blue by agar overlay bioautography method. A digest of the protocol:
as §1

The subject of assay [1] is Radical scavenging activity. Put plainly: Antioxidant activity assessed as DPPH radical scavenging activity after 30 mins by spectrophotometric analysisic analysis. In short, it runs like this:
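Methanolic samples (0.005–0.5 mg/mL) were mixed 1:1 by volume with 2% DPPH and incubated in the dark at room temperature. Absorbance at 517 nm was read at 0.5, 1, 3, 6 and 24 h. Percent scavenged = (A_blank − A_sample)/A_blank × 100, with the blank being DPPH without sample. Ascorbic acid served as reference. Run in triplicate.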

Assay [2] can be described thus: Antioxidant activity assessed as H2O2 scavenging activity at 12.5 to 250 ug/mL after 30 mins by spectrophotometric analysisic analysis. A digest of the protocol: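 Hydrogen peroxide (32.7 mM in PBS, pH 7.4; 0.6 mL) was combined with 0.05–1 mL of 1 mg/mL extract or standard (gallic acid, ascorbic acid) and made up to 4 mL with water. A230 was read before and after 30 min. Background correction used buffer without peroxide. Percent scavenged = (A0 − A1)/A0 × 100.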

Consider `CCO[C@@H]1[C@@H](O)[C@H](O)[C@@H](CO)O[C@@H]1O`, for which the MIC with Staphylococcus aureus, against Bacillus subtilis, in the assay with Pseudomonas aeruginosa, against Candida albicans and in the assay on Escherichia coli was 50 µg throughout.

In the case of `O=C1O[C@H]([C@@H](O)CO)C(O)=C1O` [ASCORBIC ACID], in assay [1], the EC50 worked out at 41.08 µg/mL (≈ 233 µM). Moreover, the Activity in assay [2] is above 50%.

As for `CCCCCCCCCCCCCCCCCCCCCC(=O)O` [BEHENIC ACID], the MIC against Staphylococcus aureus, in the assay on Bacillus subtilis, in the assay on Pseudomonas aeruginosa, against Candida albicans and against Escherichia coli was 50 µg in each case.

For `CC[C@H](CC[C@@H](C)[C@H]1CC[C@H]2[C@@H]3CC=C4C[C@@H](O)CC[C@]4(C)[C@H]3CC[C@]12C)C(C)C` [BETA-SITOSTEROL], the MIC with Staphylococcus aureus, with Bacillus subtilis, against Pseudomonas aeruginosa, in the assay with Candida albicans and with Escherichia coli was 50 µg each time.

For the molecule `O=C(N[C@H](CO)[C@H](O)c1ccc([N+](=O)[O-])cc1)C(Cl)Cl` [CHLORAMPHENICOL], the MIC in the assay on Staphylococcus aureus, in the assay on Bacillus subtilis, with Pseudomonas aeruginosa, in the assay with Candida albicans and against Escherichia coli was 0.001 µg throughout.

As to `O=C(O)c1cc(O)c(O)c(O)c1` [GALLIC ACID], the concentration giving a half-maximal response (EC50) in assay [1] was found to be 1.85 µg/mL (≈ 10.9 µM). Moreover, the Activity in assay [2] is above 50%. Also, the MIC with Staphylococcus aureus, in the assay with Bacillus subtilis, in the assay on Pseudomonas aeruginosa, in the assay with Candida albicans and in the assay on Escherichia coli was 50 µg in each case.

`O=C1C=C2C=C[C@@H](O)[C@H](O)[C@H]2O1` [GRIFFONILIDE]: the MIC in the assay with Staphylococcus aureus, against Bacillus subtilis, with Pseudomonas aeruginosa, in the assay with Candida albicans and with Escherichia coli was 50 µg throughout.

In the case of `N#C/C=C1/C=C[C@@H](O)[C@H](O)[C@H]1O[C@@H]1O[C@H](CO)[C@@H](O)[C@H](O)[C@H]1O` [GRIFFONIN], the MIC with Staphylococcus aureus, with Bacillus subtilis, against Pseudomonas aeruginosa, with Candida albicans and in the assay with Escherichia coli was 50 µg each time.

As to `CCCCCCCC/C=C\CCCCCCCC(=O)O` [OLEIC ACID], the MIC in the assay with Staphylococcus aureus, with Bacillus subtilis, in the assay with Pseudomonas aeruginosa, in the assay with Candida albicans and against Escherichia coli was 50 µg in each case.

Take `O=C(O)c1ccc(O)c(O)c1` [PROTOCATECHUIC ACID]: the MIC with Staphylococcus aureus, in the assay on Bacillus subtilis, with Pseudomonas aeruginosa, with Candida albicans and against Escherichia coli was 50 µg each time.

On to `OC[C@H]1O[C@@](CO)(O[C@H]2O[C@H](CO)[C@@H](O)[C@H](O)[C@H]2O)[C@@H](O)[C@@H]1O` [SUCROSE], for which the MIC with Staphylococcus aureus, against Bacillus subtilis, against Pseudomonas aeruginosa, against Candida albicans and with Escherichia coli was 50 µg each time.

These data come from ChEMBL document CHEMBL1817655, “Tylosema esculentum extractives and their bioactivity” (Bioorg Med Chem, 2011).
